The text below walks through data of ChEMBL document CHEMBL3244118, “3-(3-Substituted prop-1-enyl)cephalosporins” (1977).

Type in all cases: functional
The test system of assay [1] is Staphylococcus aureus. Kind of assay: Antibacterial activity against penicillin G-resistant Staphylococcus aureus ATCC 14154 by agar inclusion method. The procedure, abridged:
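MIC by agar inclusion in brain heart infusion medium, pH 7.4, using twofold dilutions. Strain ATCC 14154 is penicillin G resistant. Values reported in […].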

The test system of assay [2] is Staphylococcus aureus. As to the kind of experiment: Antibacterial activity against Staphylococcus aureus Smith infected in sc dosed mouse assessed as survival of host administered 1 hr and 5 hrs post challenge measured 72 hrs post challenge. The procedure, abridged:
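Mice infected ip with about 2×10^3 S. aureus Smith organisms per mouse, culture diluted in 4% hog gastric mucin for uniformly lethal infection. Twofold dilutions given sc in equally divided portions at 1 and 5 h postinfection, four groups of ten mice. Survivors observed for 72 h. PD50 (total mg/kg protecting 50%) calculated by probit analysis.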

The test system of assay [3] is Streptococcus pyogenes. As to the kind of experiment: Antibacterial activity against Streptococcus pyogenes ATCC 8668 by agar inclusion method. The procedure, abridged:
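MIC by agar inclusion, twofold dilutions in brain heart infusion medium at pH 7.4, reported in […].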

What is called MIC is the least concentration at which growth counts as inhibited. A higher MIC goes with weaker potency.

Take `Cn1nnnc1SCC1=C(C(=O)[O-])N2C(=O)[C@@H](NC(=O)Cc3cccs3)[C@H]2SC1.[Na+]`: the MIC in assay [1] was determined as 100 µM; in assay [3], 13 µM. In assay [2], the PD50 amounted to 1.69 µmol/kg.

Take `Cn1nnnc1SC/C=C/C1=C(C(=O)[O-])N2C(=O)[C@@H](NC(=O)Cc3cccs3)[C@H]2SC1.[Na+]`: the values for the MIC in assay [1] and in assay [3] were 200 µM and 1.6 µM, respectively. Besides, in assay [2], the PD50 stood at 0.3 µmol/kg.

As for `CC(=O)OC/C=C/C1=C(C(=O)[O-])N2C(=O)[C@@H](NC(=O)Cc3cccs3)[C@H]2SC1.[Na+]`, the MIC is 560 µM in assay [1] and less than 2 µM in assay [3]. In addition, the PD50 in assay [2] is 1.85 µmol/kg.

Take `CC(=O)OCC1=C(C(=O)[O-])N2C(=O)[C@@H](NC(=O)Cc3cccs3)[C@H]2SC1.[Na+]` [CEPHALOTHIN SODIUM]: the MIC in assay [1] turned out to be 480 µM; in assay [3], 74 µM. Also, in assay [2], the PD50 came out at 3.54 µmol/kg.
